Calls of active or inactive are those of the source. The calls are words filed in the database; no cut-off is given here.
Tests used:
Mus musculus [1] = experiment: Anticonvulsant activity in Swiss albino mouse assessed as protection against maximal electroshock-induced seizures at 30 mg/kg, ip after 0.5 hrs; assay type: functional, organism-based
Summary of the method: (§1)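 Compound suspended in PEG 400 and given i.p. at 30, 100 or 300 mg/kg, 0.5 or 4 h before testing. Saline (0.9%) applied to the corneas, then 60 Hz alternating current for 0.2 s through corneal electrodes. A mouse counts as protected if hind limb tonic extension stays under 90°. PEG-only placebo mice serve as negative control. Scored as number protected/number tested.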

Mus musculus [2] = experiment: Anticonvulsant activity in Swiss albino mouse assessed as protection against subcutaneously injected metrazol induced seizures at 100 mg/kg, ip after 4 hrs; assay type: functional, organism-based
Summary of the method: (§2)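 Test compounds were given i.p. as PEG 400 suspensions at 30, 100 or 300 mg/kg, 0.5 or 4 h ahead. Metrazol 85 mg/kg is injected s.c. in the neck midline, and mice are watched for 30 min. A mouse counts as protected if it has no clonic spasm episode (about 3–5 s) of the limbs, jaws or vibrissae. PEG placebo serves as negative control. Scored as number protected/number tested.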

Mus musculus [3] = experiment: Neurotoxicity in Swiss albino mouse at 100 mg/kg, ip after 4 hrs by rotarod test; assay type: toxicity, organism-based; conditions: in vivo
Summary of the method: (§3)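 Rotarod turning at 6 rpm, run after i.p. dosing of PEG 400 suspension (30, 100 or 300 mg/kg; 0.5 or 4 h). Falling off three times within 1 min marks a mouse as neurotoxic. Placebo (PEG) mice serve as control. Scored as number failing/number tested.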

Mus musculus [4] = experiment: Anticonvulsant activity in Swiss albino mouse assessed as protection against subcutaneously injected metrazol induced seizures at 300 mg/kg, ip after 4 hrs; assay type: functional, organism-based; summary of the method: as §2
Mus musculus [5] = experiment: Anticonvulsant activity in Swiss albino mouse assessed as protection against subcutaneously injected metrazol induced seizures at 300 mg/kg, ip after 0.5 hrs; assay type: functional, organism-based; summary of the method: as §2
Mus musculus [6] = experiment: Anticonvulsant activity in Swiss albino mouse assessed as protection against maximal electroshock-induced seizures at 100 mg/kg, ip after 0.5 hrs; assay type: functional, organism-based; summary of the method: as §1
Mus musculus [7] = experiment: Neurotoxicity in Swiss albino mouse at 300 mg/kg, ip after 4 hrs by rotarod test; assay type: toxicity, organism-based; conditions: in vivo; summary of the method: as §3
Mus musculus [8] = experiment: Neurotoxicity in Swiss albino mouse at 30 mg/kg, ip after 4 hrs by rotarod test; assay type: toxicity, organism-based; conditions: in vivo; summary of the method: as §3
Mus musculus [9] = experiment: Anticonvulsant activity in Swiss albino mouse assessed as protection against maximal electroshock-induced seizures at 100 mg/kg, ip after 4 hrs; assay type: functional, organism-based; summary of the method: as §1
Mus musculus [10] = experiment: Neurotoxicity in Swiss albino mouse at 300 mg/kg, ip after 0.5 hrs by rotarod test; assay type: toxicity, organism-based; conditions: in vivo; summary of the method: as §3
Mus musculus [11] = experiment: Anticonvulsant activity in Swiss albino mouse assessed as protection against maximal electroshock-induced seizures at 300 mg/kg, ip after 4 hrs; assay type: functional, organism-based; summary of the method: as §1
Mus musculus [12] = experiment: Anticonvulsant activity in Swiss albino mouse assessed as protection against maximal electroshock-induced seizures at 300 mg/kg, ip after 0.5 hrs; assay type: functional, organism-based; summary of the method: as §1
Mus musculus [13] = experiment: Neurotoxicity in Swiss albino mouse at 100 mg/kg, ip after 0.5 hrs by rotarod test; assay type: toxicity, organism-based; conditions: in vivo; summary of the method: as §3
Mus musculus [14] = experiment: Neurotoxicity in Swiss albino mouse at 30 mg/kg, ip after 0.5 hrs by rotarod test; assay type: toxicity, organism-based; conditions: in vivo; summary of the method: as §3
Mus musculus [15] = experiment: Anticonvulsant activity in Swiss albino mouse assessed as protection against maximal electroshock-induced seizures at 30 mg/kg, ip after 4 hrs; assay type: functional, organism-based; summary of the method: as §1
Mus musculus [16] = experiment: Anticonvulsant activity in Swiss albino mouse assessed as protection against subcutaneously injected metrazol induced seizures at 30 mg/kg, ip after 4 hrs; assay type: functional, organism-based; summary of the method: as §2

SMILES	Activity (Mus musculus [1])	Activity (Mus musculus [2])	Activity (Mus musculus [3])	Activity (Mus musculus [4])	Activity (Mus musculus [5])	Activity (Mus musculus [6])	Activity (Mus musculus [7])	Activity (Mus musculus [8])	Activity (Mus musculus [9])	Activity (Mus musculus [10])	Activity (Mus musculus [11])	Activity (Mus musculus [12])	Activity (Mus musculus [13])	Activity (Mus musculus [14])	Activity (Mus musculus [15])	Activity (Mus musculus [16])
NC(=O)N1c2ccccc2C=Cc2ccccc21 [CARBAMAZEPINE]	Active	Active	Non-Toxic	Active	Active	Active	Non-Toxic	Non-Toxic	Active	Toxic	Active	Active	Non-Toxic	Non-Toxic	–	–
CCC(=O)O/N=C(\Cn1cncn1)c1ccc2ccccc2c1.Cl	–	–	Non-Toxic	–	–	–	Non-Toxic	Non-Toxic	–	Non-Toxic	–	–	Non-Toxic	Non-Toxic	–	–
O=C1NC(=O)C(c2ccccc2)(c2ccccc2)N1 [PHENYTOIN]	Active	–	Toxic	–	–	Active	Toxic	Non-Toxic	Active	Toxic	Active	Active	Non-Toxic	Non-Toxic	Active	–
CCC(C)CC(=O)O/N=C(\Cn1cncn1)c1ccc2ccccc2c1.Cl (configuration not stated)	–	–	Non-Toxic	Active	–	Active	Non-Toxic	Non-Toxic	–	Non-Toxic	Active	–	Non-Toxic	Non-Toxic	–	–
CCC(C)C(=O)O/N=C(\Cn1cncn1)c1ccc2ccccc2c1 (configuration not stated)	–	–	Non-Toxic	Active	–	Active	Non-Toxic	Non-Toxic	–	Non-Toxic	–	Active	Non-Toxic	Non-Toxic	–	–
CC(C)C(=O)O/N=C(\Cn1cncn1)c1ccc2ccccc2c1.Cl	–	–	Non-Toxic	–	–	–	Non-Toxic	Non-Toxic	–	Non-Toxic	Active	–	Non-Toxic	Non-Toxic	–	–
CCCCC(=O)O/N=C(\Cn1cncn1)c1ccc2ccccc2c1.Cl	–	–	Non-Toxic	–	–	–	Non-Toxic	Non-Toxic	–	Non-Toxic	–	Active	Non-Toxic	Non-Toxic	–	–
CC(C)CCC(=O)O/N=C(\Cn1cncn1)c1ccc2ccccc2c1.Cl	–	–	Non-Toxic	Active	–	Active	Non-Toxic	Non-Toxic	–	Non-Toxic	–	Active	Non-Toxic	Non-Toxic	–	–
O=C(/C=C/c1ccccc1)O/N=C(\Cn1cncn1)c1ccc2ccccc2c1	–	–	Non-Toxic	–	–	–	Non-Toxic	Non-Toxic	–	Non-Toxic	–	–	Non-Toxic	Non-Toxic	–	–
CCCC(=O)O/N=C(\Cn1cncn1)c1ccc2ccccc2c1	–	–	Non-Toxic	–	–	–	Non-Toxic	Non-Toxic	–	Non-Toxic	Active	–	Non-Toxic	Non-Toxic	–	–
O=C(O/N=C(\Cn1cncn1)c1ccc2ccccc2c1)C1CCCCC1	–	–	Non-Toxic	–	–	–	Non-Toxic	Non-Toxic	–	Non-Toxic	–	Active	Non-Toxic	Non-Toxic	–	–
CCCC(C)C(=O)O/N=C(\Cn1cncn1)c1ccc2ccccc2c1.Cl (configuration not stated)	–	–	Non-Toxic	–	–	–	Non-Toxic	Non-Toxic	–	Non-Toxic	–	Active	Non-Toxic	Non-Toxic	–	–
CCCC(CCC)C(=O)O/N=C(\Cn1cncn1)c1ccc2ccccc2c1.Cl	–	–	Non-Toxic	Active	–	–	Non-Toxic	Non-Toxic	–	Non-Toxic	Active	–	Non-Toxic	Non-Toxic	–	–
CC(C)(C)C(=O)O/N=C(\Cn1cncn1)c1ccc2ccccc2c1	–	–	Non-Toxic	–	–	–	Non-Toxic	Non-Toxic	–	Non-Toxic	–	–	Non-Toxic	Non-Toxic	–	–
Cl.O=C(Cc1ccccc1)O/N=C(\Cn1cncn1)c1ccc2ccccc2c1	–	–	Non-Toxic	–	–	–	Non-Toxic	Non-Toxic	–	Non-Toxic	–	–	Non-Toxic	Non-Toxic	–	–
CC(C)CC(=O)O/N=C(\Cn1cncn1)c1ccc2ccccc2c1.Cl	–	Active	Non-Toxic	Active	Active	–	Non-Toxic	Non-Toxic	Active	Non-Toxic	–	Active	Non-Toxic	Non-Toxic	–	Active

— ChEMBL document CHEMBL3875155, “New (arylalkyl)azole derivatives showing anticonvulsant effects could have VGSC and/or GABAAR affinity according to molecular modeling studies” (Eur J Med Chem, 2016)
